Results published in ChEMBL document CHEMBL1143730, “Probing the bioactive constituents from chemotypes of the sponge Psammocinia aff. bulbosa” (J Nat Prod, 2007).
Values after ≈ are worked out from the molar mass of the structure shown.

How the values were obtained:
HCT-116 [1] = assay: Antitumor activity in human HCT116 tumor-bearing SCID mouse at 62 ug/kg bolus injection after 23 days relative to control; format: functional
Outline: (§1)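 SCID mice (>17 g, weights within 5 g) implanted subcutaneously with 10⁶ tissue-culture-derived HCT-116 cells, 5 per group. Starting 1 day after inoculation, a single intravenous tail-vein bolus (drug at […], 0.25 mL) was given in DMSO diluted 1:1 with Cremophor–propylene glycol (40:60), then ≥20-fold in saline. Tumor weight followed daily. Minimum %T/C reported. Sacrifice at day 30.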

Mus musculus = assay: Toxicity in SCID mouse at 125 ug/kg bolus injection; format: organism-based; settings: in vivo, 0.125 mg/kg
Outline: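 HCT-116 tumor-bearing SCID mice (>17 g, 5 per group). Single intravenous tail-vein bolus of 125 μg/kg (drug at […], 0.25 mL) started 1 day after subcutaneous inoculation of 10⁶ cells. Vehicle was DMSO diluted 1:1 with Cremophor–propylene glycol (40:60), then ≥20-fold in saline. Mice were monitored until sacrifice at day 30.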

HT-29 = assay: Growth inhibition of HT29 cells; format: functional, cell-based; settings: Homo sapiens
Outline: (§2)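 Cells seeded at 5×10^4 per T25 flask in RPMI 1640 with 15% BCS, pen/strep and glutamine. After 3 days (log phase, 5×10^5 cells/flask), compound was added at 10 to 10^-5 μg/mL. After 3 more days, cells were trypsinized and viable and dead cells counted by 0.08% trypan blue exclusion. IC50 determined.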

L1210 = assay: Growth inhibition of L1210 cells; format: functional, cell-based; settings: Mus musculus; outline: as §2
[2] = Growth inhibition of H125 cells; format: functional, cell-based; settings: Homo sapiens, NCI-H125; outline: as §2
HCT-116 [3] = assay: Antitumor activity in human HCT116 tumor-bearing SCID mouse at 31 ug/kg bolus injection after 23 days relative to control; format: functional; outline: as §1
HCT-116 [4] = assay: Survivability of human HCT116 cells assessed as cell kill at >= 2 ng/mL after 24 hrs; format: functional
HCT-116 [5] = assay: Survivability of human HCT116 cells assessed as cell kill at >=120 pg/mL after 168 hrs; format: functional
MDA-MB-231 = assay: Growth inhibition of MDA-MB-231 cells; format: functional, cell-based; settings: Homo sapiens; outline: as §2
HCT-116 [6] = assay: Survivability of human HCT116 cells assessed as cell kill at >=3 ng/mL after 2 hrs; format: functional

## C=C(C)C[C@H](OC)[C@H](O)C(=O)N[C@@H](OC)C1C[C@@H](O)C(C)(C)[C@@H](C[C@H](O)[C@@H](C)[C@@H]2Cc3c(C)c(O)cc(O)c3C(=O)O2)O1 (stereo not given in full) [IRCINIASTATIN]
HCT-116 [1]
  Activity: 75%
Mus musculus
  Activity: Toxic
HT-29
  IC50: 5 ng/mL (≈ 8.2 nM)
L1210
  IC50: 0.18 ng/mL (≈ 0.295 nM)
[2]
  IC50: 0.12 ng/mL (≈ 0.197 nM)
HCT-116 [3]
  Activity: 86%
HCT-116 [4]
  Survival: 90%
HCT-116 [5]
  Survival: 90%
MDA-MB-231
  IC50: 0.2 ng/mL (≈ 0.328 nM)
HCT-116 [6]
  Survival: 90%
